Laboratory results published in ChEMBL document CHEMBL5678802, “Small-molecule p21-activated kinase inhibitor PF-3758309 is a potent inhibitor of oncogenic signaling and tumor growth” (Proc Natl Acad Sci U S A, 2010).
Active and inactive are the calls of the source. No cut-off for these calls is given here.

Columns and labels:
[1] = molecular target: Serine/threonine-protein kinase PAK 4 (Homo sapiens, UniProt O96013); conditions: dose 50.0 µM
HCT-116 [2] = experiment: Downregulation of camptothecin-induced phospho-S474-PAK4 level in human HCT-116 cells at 1 uM preincubated with compound for 15 mins followed by camptothecin stimulation and measured after 20 hrs by Western blot analysis; type: functional, cell-based; conditions: time 20.25 hrs
[3] = molecular target: Serine/threonine-protein kinase PAK 2 (Homo sapiens, UniProt Q13177); experiment: Inhibition of PAK2 (unknown origin)
BT-20 = experiment: Antiproliferative activity against human BT-20 cells assessed as inhibition of cell proliferation incubated for 3 days by CellTiter-Glo Luminescent Cell Viability Assay; type: functional, cell-based; conditions: BT-20, 72 h
In short: (§1)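 Cancer cell lines seeded in 384-well plates on day 1; compound added on day 2 and left for 3 days. On day 5 all medium was aspirated, and viable cells were quantified by CellTiter-Glo luminescence, which measures cellular ATP. Dose-dependent effects on proliferation were determined.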

ZR-75-1 = experiment: Antiproliferative activity against human ZR-75-1 cells assessed as inhibition of cell proliferation incubated for 3 days by CellTiter-Glo Luminescent Cell Viability Assay; type: functional, cell-based; conditions: ZR-75-1, 72 h
In short: (§2)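 Cells of each line were plated in 384-well plates on day 1 and exposed to compound from day 2 for 3 days. On day 5 all medium was aspirated. Viable cell number was read by CellTiter-Glo luminescence, which quantifies cellular ATP.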

[4] = molecular target: AMP-activated protein kinase (AMPK) alpha-1/beta-1/gamma-1 (Homo sapiens) (UniProt P54619+Q9Y478+Q13131); experiment: Inhibition of human AMPK alpha1/beta1/gamma1 in presence of ATP relative to control; type: protein-complex assay; conditions: concentration not given here
[5] = Drug concentration in nude mouse plasma xenografted with human HCT-116 cells at 0.12 mg/kg administered via pump for 9 days by LC-MS/MS analysis; type: ADME, organism-based; conditions: time 9 day
[6] = molecular target: Serine/threonine-protein kinase D2 (Homo sapiens) (UniProt Q9BZL6); experiment: Inhibition of human PKD2 (PRKD2) in presence of ATP relative to control; conditions: concentration not given here
[7] = molecular target: Proto-oncogene tyrosine-protein kinase Src (Homo sapiens, UniProt P12931); experiment: Inhibition of human SRC in presence of ATP by cellular assay
PANC-1 = experiment: Antiproliferative activity against human PANC-1 cells assessed as inhibition of cell proliferation incubated for 3 days by CellTiter-Glo Luminescent Cell Viability Assay; type: functional, cell-based; conditions: PANC-1, 72 h
In short: as §2

[8] = Antiproliferative activity against human 184A1 cells assessed as inhibition of cell proliferation incubated for 3 days by CellTiter-Glo Luminescent Cell Viability Assay; type: functional, cell-based; conditions: 184A1, 72 h
In short: as §1

GTL 16 cell line = experiment: Antitumor activity against human GTL-16 cell line xenografted in nude mouse assessed as tumor growth inhibition at 10 mg/kg, po administered once daily for 9 to 18 days relative to control; type: functional; conditions: time 9-18 day, read-out: TGI
In short: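 Tumor cells were implanted s.c. into the right flank of female nu/nu nude mice aged 6–8 weeks. Animals were randomized into treatment groups once tumors were established (example: day 8 postimplant, about 170 mm3, animals >22 g). Compound in 0.5% methylcellulose was given by oral gavage. Tumors were measured with calipers two to three times per week.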

BT-549 = experiment: Antiproliferative activity against human BT-549 cells assessed as inhibition of cell proliferation incubated for 3 days by CellTiter-Glo Luminescent Cell Viability Assay; type: functional, cell-based; conditions: BT-549, 72 h
In short: as §1

MCF7 = experiment: Antiproliferative activity against human MCF7 cells assessed as inhibition of cell proliferation incubated for 3 days by CellTiter-Glo Luminescent Cell Viability Assay; type: functional, cell-based; conditions: MCF7, 72 h
In short: as §1

[9] = molecular target: Ribosomal protein S6 kinase alpha-3 (Homo sapiens, UniProt P51812); experiment: Inhibition of human RSK2 in presence of ATP by cellular assay
MDA-MB-468 = experiment: Antiproliferative activity against human MDA-MB-468 cells assessed as inhibition of cell proliferation incubated for 3 days by CellTiter-Glo Luminescent Cell Viability Assay; type: functional, cell-based; conditions: MDA-MB-468, 72 h
In short: as §1

MDA-MB-436 = experiment: Antiproliferative activity against human MDA-MB-436 cells assessed as inhibition of cell proliferation incubated for 3 days by CellTiter-Glo Luminescent Cell Viability Assay; type: functional, cell-based; conditions: MDA-MB-436, 72 h
In short: as §1

[10] = Drug concentration in nude mouse plasma xenografted with human HCT-116 cells at 1.1 mg/kg administered via pump for 9 days by LC-MS/MS analysis; type: ADME, organism-based; conditions: time 9 day
NCI-H1299 = experiment: Inhibition of anchorage independent cell growth in human NCI-H1299 cells incubated for 6 days by Alamar blue reagent based fluorescence plate reader analysis; type: functional; conditions: NCI-H1299, 144 h
HCT-116 [11] = experiment: Antitumor activity against human HCT-116 cells xenografted in nude mouse assessed as reduction in Src phosphorylation at Y527 residue at 15 to 150 mg/kg/day administered via pump for 18 hrs by Reverse-Phase protein array analysis; type: functional, organism-based; conditions: dose 15-150 mg/kg/day
LS174T = experiment: Antiproliferative activity against human LS174T cells assessed as inhibition of cell proliferation incubated for 3 days by CellTiter-Glo Luminescent Cell Viability Assay; type: functional, cell-based; conditions: 72 h
In short: as §1

HCT-116 [12] = experiment: Antitumor activity against human HCT-116 cells xenografted in nude mouse assessed as reduction in PKCalpha phosphorylation at S569 residue at 15 to 150 mg/kg/day administered via pump for 18 hrs by Reverse-Phase protein array analysis; type: functional, organism-based; conditions: dose 15-150 mg/kg/day
[13] = molecular target: Protein kinase C beta type (Homo sapiens, UniProt P05771); experiment: Inhibition of human PKCbeta-II in presence of ATP relative to control; conditions: concentration not given here
[14] = Inhibition of YFP/YFP variant coding sequence fused PAK4/cofilin (unknown origin) expressed in HEK293 cells incubated for 8 to 24 hrs by fluorescence based analysis; type: cell-based, Homo sapiens
[15] = molecular target: Tyrosine-protein kinase Yes (Homo sapiens, UniProt P07947); experiment: Inhibition of human YES1 assessed as inhibition constant in presence of ATP
HCT-116 [16] = experiment: Antitumor activity against human HCT-116 cells xenografted in nude mouse assessed as inhibition of [3H]FLT uptake at 25 mg/kg, po administered once a day for 2 day and measured after 2 hrs post [3H]FLT administration by scintillation counter analysis relative to control; type: functional; conditions: HCT-116, 48 h
In short: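 HCT116 xenograft mice (tumors 300–350 mm3, n = 5 per group) received oral vehicle or compound, with harvests on days 2, 3 and 6. Isoflurane-anesthetized mice were given [3H]FLT (15 nCi/g, i.p.) 2 h before killing. Tumor and liver were weighed, solubilized and scintillation-counted. SUV = C/(ID/W), and uptake is reported as the tumor-to-liver SUV ratio.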

NCI-H1770 = experiment: Inhibition of anchorage independent cell growth in human NCI-H1770 cells incubated for 6 days by Alamar blue reagent based fluorescence plate reader analysis; type: functional; conditions: NCI-H1770, 144 h
CAPAN-1 = experiment: Antiproliferative activity against human CAPAN-1 cells assessed as inhibition of cell proliferation incubated for 3 days by CellTiter-Glo Luminescent Cell Viability Assay; type: functional, cell-based; conditions: CAPAN-1, 72 h
In short: as §1

HCT-116 [17] = experiment: Induction of cell cycle arrest in human HCT-116 cells assessed as accumulation of cells at G0/G1 phase at 100 nM measured after 48 hrs by fluorescence activated cell sorter analysis (reference value: 50.74%); type: functional

Chain of Serine/threonine-protein kinase D2 (Homo sapiens) (Q9BZL6 whole entry): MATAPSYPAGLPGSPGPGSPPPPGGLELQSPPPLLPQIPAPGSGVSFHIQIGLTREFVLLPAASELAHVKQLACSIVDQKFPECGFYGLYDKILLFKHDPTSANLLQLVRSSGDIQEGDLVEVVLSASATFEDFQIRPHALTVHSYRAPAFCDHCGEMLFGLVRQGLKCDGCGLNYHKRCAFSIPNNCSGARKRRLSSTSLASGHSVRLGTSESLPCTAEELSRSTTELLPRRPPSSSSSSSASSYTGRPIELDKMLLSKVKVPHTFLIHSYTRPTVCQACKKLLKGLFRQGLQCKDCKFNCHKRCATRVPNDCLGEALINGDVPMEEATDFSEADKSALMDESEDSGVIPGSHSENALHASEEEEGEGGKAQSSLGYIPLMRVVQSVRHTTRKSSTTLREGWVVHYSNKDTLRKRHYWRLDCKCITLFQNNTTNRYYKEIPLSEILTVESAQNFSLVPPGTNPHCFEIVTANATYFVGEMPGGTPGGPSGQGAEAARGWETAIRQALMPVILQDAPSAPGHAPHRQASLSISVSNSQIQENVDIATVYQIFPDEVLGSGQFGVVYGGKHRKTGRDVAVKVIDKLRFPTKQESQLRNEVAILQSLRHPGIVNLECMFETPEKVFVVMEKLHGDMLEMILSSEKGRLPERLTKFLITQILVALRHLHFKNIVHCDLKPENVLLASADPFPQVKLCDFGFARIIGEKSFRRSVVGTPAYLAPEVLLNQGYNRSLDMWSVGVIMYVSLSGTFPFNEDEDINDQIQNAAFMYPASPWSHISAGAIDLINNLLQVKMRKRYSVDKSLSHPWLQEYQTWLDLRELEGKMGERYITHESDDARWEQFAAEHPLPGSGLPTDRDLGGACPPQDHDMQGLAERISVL
Chain of Serine/threonine-protein kinase PAK 4 (O96013 whole entry, looked up): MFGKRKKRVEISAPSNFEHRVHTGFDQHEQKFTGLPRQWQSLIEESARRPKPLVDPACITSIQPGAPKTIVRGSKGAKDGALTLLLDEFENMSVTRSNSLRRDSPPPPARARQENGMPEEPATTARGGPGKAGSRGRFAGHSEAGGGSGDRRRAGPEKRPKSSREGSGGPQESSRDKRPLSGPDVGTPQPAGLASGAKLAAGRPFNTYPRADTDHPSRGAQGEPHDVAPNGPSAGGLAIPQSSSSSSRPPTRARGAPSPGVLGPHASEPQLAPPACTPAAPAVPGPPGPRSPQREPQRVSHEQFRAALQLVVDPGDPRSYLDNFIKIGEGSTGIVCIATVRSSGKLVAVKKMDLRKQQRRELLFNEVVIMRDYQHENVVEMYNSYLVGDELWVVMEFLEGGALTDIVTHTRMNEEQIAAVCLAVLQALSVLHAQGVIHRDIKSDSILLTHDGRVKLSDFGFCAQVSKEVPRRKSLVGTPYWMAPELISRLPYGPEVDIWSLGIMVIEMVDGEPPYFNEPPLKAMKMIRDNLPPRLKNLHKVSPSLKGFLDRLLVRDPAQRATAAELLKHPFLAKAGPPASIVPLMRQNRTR
Chain of Ribosomal protein S6 kinase alpha-3 (P51812 whole entry): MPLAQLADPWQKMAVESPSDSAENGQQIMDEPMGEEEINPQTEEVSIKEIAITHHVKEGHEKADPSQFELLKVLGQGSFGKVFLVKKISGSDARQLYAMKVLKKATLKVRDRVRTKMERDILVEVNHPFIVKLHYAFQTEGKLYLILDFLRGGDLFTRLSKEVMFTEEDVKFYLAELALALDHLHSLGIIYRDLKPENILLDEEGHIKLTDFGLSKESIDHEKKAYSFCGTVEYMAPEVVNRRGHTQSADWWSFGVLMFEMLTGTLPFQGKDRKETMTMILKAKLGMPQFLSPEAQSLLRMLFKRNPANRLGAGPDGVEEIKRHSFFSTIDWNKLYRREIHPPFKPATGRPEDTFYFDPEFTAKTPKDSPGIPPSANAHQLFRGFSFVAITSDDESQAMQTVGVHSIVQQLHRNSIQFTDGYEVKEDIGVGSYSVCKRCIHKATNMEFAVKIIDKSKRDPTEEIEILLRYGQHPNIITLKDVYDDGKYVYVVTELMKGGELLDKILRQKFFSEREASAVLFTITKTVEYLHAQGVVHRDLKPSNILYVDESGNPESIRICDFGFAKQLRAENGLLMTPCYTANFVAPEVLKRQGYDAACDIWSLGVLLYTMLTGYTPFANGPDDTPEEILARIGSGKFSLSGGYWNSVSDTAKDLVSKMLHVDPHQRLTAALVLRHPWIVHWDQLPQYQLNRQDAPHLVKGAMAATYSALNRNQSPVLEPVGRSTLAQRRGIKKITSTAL
Chain of Serine/threonine-protein kinase PAK 2 (Q13177 whole entry): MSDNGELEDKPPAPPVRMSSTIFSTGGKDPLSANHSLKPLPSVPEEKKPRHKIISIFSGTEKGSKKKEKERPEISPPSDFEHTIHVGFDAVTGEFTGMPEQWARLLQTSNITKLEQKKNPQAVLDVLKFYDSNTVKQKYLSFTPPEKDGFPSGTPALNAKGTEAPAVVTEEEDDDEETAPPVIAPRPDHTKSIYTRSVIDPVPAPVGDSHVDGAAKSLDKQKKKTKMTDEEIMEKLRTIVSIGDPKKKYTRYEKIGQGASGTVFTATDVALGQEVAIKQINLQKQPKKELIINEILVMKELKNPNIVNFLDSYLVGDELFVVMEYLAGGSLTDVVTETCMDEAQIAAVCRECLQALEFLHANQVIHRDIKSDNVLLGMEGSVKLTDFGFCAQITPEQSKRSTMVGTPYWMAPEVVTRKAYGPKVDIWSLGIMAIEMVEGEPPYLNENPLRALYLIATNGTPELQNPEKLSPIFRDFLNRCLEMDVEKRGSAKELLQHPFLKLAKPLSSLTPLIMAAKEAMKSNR
Chain of AMP-activated protein kinase (AMPK) alpha-1/beta-1/gamma-1 (Homo sapiens) (P54619 whole entry): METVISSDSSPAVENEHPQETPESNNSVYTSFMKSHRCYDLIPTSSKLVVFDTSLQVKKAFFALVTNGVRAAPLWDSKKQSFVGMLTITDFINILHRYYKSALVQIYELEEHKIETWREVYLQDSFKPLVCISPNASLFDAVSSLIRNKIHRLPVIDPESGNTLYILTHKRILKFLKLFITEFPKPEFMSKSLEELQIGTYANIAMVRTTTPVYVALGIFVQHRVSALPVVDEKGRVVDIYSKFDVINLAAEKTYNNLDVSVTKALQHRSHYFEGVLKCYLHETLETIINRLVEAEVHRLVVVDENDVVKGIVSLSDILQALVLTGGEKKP
Chain of AMP-activated protein kinase (AMPK) alpha-1/beta-1/gamma-1 (Homo sapiens) (Q13131 whole entry partner): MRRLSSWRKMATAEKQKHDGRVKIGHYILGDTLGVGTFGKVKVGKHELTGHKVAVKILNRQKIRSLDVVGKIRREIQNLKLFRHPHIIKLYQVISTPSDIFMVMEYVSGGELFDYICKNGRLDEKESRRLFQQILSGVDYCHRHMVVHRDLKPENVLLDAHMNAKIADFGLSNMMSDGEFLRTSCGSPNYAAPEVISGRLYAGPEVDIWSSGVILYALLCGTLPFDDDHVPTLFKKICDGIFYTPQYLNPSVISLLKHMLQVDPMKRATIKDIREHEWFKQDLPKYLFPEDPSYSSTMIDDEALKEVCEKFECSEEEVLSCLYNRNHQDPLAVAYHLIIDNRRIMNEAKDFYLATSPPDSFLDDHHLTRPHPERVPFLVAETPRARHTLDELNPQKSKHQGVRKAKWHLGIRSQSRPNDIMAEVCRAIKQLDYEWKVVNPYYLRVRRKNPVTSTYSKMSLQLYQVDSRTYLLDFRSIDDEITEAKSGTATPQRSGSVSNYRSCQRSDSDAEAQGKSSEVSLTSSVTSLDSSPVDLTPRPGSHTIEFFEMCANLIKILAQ
Chain of AMP-activated protein kinase (AMPK) alpha-1/beta-1/gamma-1 (Homo sapiens) (Q9Y478 2-270 partner limits assumed): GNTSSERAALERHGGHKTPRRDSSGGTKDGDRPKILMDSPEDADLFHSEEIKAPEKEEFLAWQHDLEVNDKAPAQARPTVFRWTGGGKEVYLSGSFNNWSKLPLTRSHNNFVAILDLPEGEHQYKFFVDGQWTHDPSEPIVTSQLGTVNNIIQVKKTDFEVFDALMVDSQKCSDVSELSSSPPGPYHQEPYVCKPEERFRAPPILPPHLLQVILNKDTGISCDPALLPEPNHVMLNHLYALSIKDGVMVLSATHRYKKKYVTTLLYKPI
Chain of Tyrosine-protein kinase Yes (P07947 whole entry): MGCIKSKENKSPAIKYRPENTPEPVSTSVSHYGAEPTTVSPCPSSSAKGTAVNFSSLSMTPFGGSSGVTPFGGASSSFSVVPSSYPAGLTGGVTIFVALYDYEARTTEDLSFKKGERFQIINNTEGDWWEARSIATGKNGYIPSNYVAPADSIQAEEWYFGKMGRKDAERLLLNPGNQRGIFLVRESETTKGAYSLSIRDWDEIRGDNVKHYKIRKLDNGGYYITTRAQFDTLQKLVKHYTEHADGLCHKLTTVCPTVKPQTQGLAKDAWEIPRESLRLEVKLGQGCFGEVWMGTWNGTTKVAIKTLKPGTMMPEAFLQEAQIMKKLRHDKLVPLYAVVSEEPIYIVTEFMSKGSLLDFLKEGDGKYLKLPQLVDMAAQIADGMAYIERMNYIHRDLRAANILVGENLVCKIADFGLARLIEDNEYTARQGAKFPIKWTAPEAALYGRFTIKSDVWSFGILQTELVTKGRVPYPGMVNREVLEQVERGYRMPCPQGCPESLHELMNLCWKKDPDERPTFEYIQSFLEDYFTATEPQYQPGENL
Chain of Proto-oncogene tyrosine-protein kinase Src (P12931 2-536 limits assumed): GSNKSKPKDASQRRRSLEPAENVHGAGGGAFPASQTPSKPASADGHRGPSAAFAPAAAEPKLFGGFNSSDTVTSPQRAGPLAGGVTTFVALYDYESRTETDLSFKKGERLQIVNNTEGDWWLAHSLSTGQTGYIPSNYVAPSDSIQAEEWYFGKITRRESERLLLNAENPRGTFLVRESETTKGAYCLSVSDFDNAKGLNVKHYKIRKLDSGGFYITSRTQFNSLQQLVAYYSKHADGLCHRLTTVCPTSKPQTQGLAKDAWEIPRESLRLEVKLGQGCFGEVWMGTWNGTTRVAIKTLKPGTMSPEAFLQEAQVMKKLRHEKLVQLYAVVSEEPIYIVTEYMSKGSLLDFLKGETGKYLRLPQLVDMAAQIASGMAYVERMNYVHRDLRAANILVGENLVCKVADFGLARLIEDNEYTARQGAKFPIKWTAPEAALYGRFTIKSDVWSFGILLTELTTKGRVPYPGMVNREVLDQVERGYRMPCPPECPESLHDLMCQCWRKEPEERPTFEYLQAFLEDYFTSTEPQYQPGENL

## Cc1nc(Nc2n[nH]c3c2CN(C(=O)N[C@H](CN(C)C)c2ccccc2)C3(C)C)c2sccc2n1 [PF-03758309]
[1]
  deltaH: -5 kcal/mol
HCT-116 [2]
  Activity: Active
[3]
  IC50: 190 nM
BT-20
  IC50: 81.7 nM
ZR-75-1
  IC50: 0.49 nM
[4]
  inhibition: 101%
[5]
  concentration at 216 h: 0.56 ng/mL
[6]
  inhibition: 96%
[7]
  IC50: 2210 nM
PANC-1
  IC50: 856 nM
[8]
  IC50: 0.83 nM
GTL 16 cell line
  inhibition in vivo at 10 mg/kg: 0%
BT-549
  IC50: 0.41 nM
MCF7
  IC50: 44.6 nM
[9]
  IC50: 171 nM
MDA-MB-468
  IC50: 0.63 nM
MDA-MB-436
  IC50: 0.79 nM
[10]
  concentration at 216 h: 5.6 ng/mL
NCI-H1299
  IC50: 7 nM
HCT-116 [11]
  Activity: Active
LS174T
  IC50: 7.2 nM
HCT-116 [12]
  Activity: Active
[13]
  inhibition: 90%
[14]
  IC50: 10.4 nM
[15]
  Ki: 43 nM
HCT-116 [16]
  inhibition in vivo at 25 mg/kg: 35.3%
NCI-H1770
  IC50: 1.84 nM
CAPAN-1
  IC50: 1100 nM
HCT-116 [17]
  Activity: 49.41%
